Assay results reported in ChEMBL document CHEMBL1944617, “Near infrared active heptacyanine dyes with unique cancer-imaging and cytotoxic properties” (Bioorg Med Chem Lett, 2012).
Each block holds one molecule with its values, some of them ahead of it. Calls of active or inactive are those of the source. The rule behind the calls is not given here.

Legend:
[1] = Cytotoxicity against human HDF cells assessed as cell viability at 5 to 20 uM after 24 hrs by trypan blue exclusion assay; assay type: cell-based; details: for Activity: hdf, 24 h, 20 µM
In short: (§1)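 Primary human dermal fibroblasts in DMEM with 10% FBS and 1% pen/strep, dosed at 5, 10 or 20 µM for 24 h. Cells pelleted and washed with PBS, then mixed 1:1 with 0.4% trypan blue in PBS pH 7.4, 5 min RT. Blue cells scored non-viable by microscope counting. Mean ± SD of three independent experiments.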

PC-3 [2] = assay: Cytotoxicity against human PC3 cells after 48 hrs by MTT assay; assay type: functional, cell-based; details: for IC50: PC-3, 48 h
In short: (§2)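 HeLa and HDF in DMEM, PC-3 in RPMI, each with 10% FBS and 1% pen/strep. Seeded at 5 × 10³ cells/well, then given dye in DMSO (final DMSO 0.1%) at 0, 0.75, 1, 2, 5, 10, 15, 20 µM for 48 h. Washed twice with PBS, MTT added, 4 h at 37 °C in the dark. Formazan dissolved in DMSO, A570 read. IC50 taken from the survival-versus-concentration curve.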

HeLa [3] = assay: Cytotoxicity against human HeLa cells after 48 hrs by MTT assay; assay type: functional, cell-based; in short: as §2
[4] = Cytotoxicity against human HDF cells after 48 hrs by MTT assay; assay type: cell-based; details: for IC50: Homo sapiens, HDF; for Activity: human, hdf; in short: as §2
[5] = Cellular uptake in human HDF cell cytoplasm at 20 uM after 8 hrs by fluorescence confocal microscopic analysis; assay type: ADME, cell-based
In short: (§3)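 PC-3 (RPMI) or primary human dermal fibroblasts (DMEM), 10% FBS, 1% pen/strep, grown on glass coverslips and exposed to dye at 20 µM for 8 h. Fixed in cold (−20 °C) methanol 10 min, blocked in 2% BSA/PBS at 37 °C 1 h, actin stained with fluorescent phalloidin 1 h RT, mounted with DAPI antifade. NIR dye imaged with ICG filter set and 780 nm LED.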

PC-3 [6] = assay: Cytotoxicity against human PC3 cells assessed as cell death at 5 to 20 uM after 24 hrs by trypan blue exclusion assay; assay type: functional
In short: (§4)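 Cells treated 24 h with dye at 5, 10 or 20 µM (PC-3 in RPMI; HeLa and HDF in DMEM; 10% FBS, 1% penicillin/streptomycin). Cells pelleted, PBS-washed, mixed 1:1 with 0.4% trypan blue in PBS pH 7.4, 5 min room temperature. Blue cells scored non-viable by microscope counting. Mean and SD of three independent experiments.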

HeLa [7] = assay: Cytotoxicity against human HeLa cells assessed as cell death at 5 to 20 uM after 24 hrs by trypan blue exclusion assay; assay type: functional; in short: as §4
[8] = Cellular uptake in human PC3 cell cytoplasm at 20 uM after 8 hrs by fluorescence confocal microscopic analysis; assay type: ADME, cell-based; details: pc-3, 8 h; in short: as §3
[9] = Cytotoxicity against human HDF cells assessed as cell survival at 5 to 10 uM after 24 hrs by trypan blue exclusion assay; assay type: cell-based; details: read-out: Survival; in short: as §4
PC-3 [10] = assay: Cytotoxicity against human PC3 cells assessed as cell survival at 5 to 10 uM after 24 hrs by trypan blue exclusion assay; assay type: functional; in short: as §4
[11] = Cytotoxicity against human HDF cells assessed as cell death at 5 to 10 uM after 24 hrs by trypan blue exclusion assay; assay type: cell-based; in short: as §1
[12] = Cytotoxicity against human HDF cells assessed as cell death at 20 uM after 24 hrs by trypan blue exclusion assay; assay type: cell-based; in short: as §1
HeLa [13] = assay: Cytotoxicity against human HeLa cells assessed as cell survival at 5 to 10 uM after 24 hrs by trypan blue exclusion assay; assay type: functional; in short: as §4

SMILES: COC(=O)CCCCCN1/C(=C/C=C2\CCCC(/C=C/C3=[N+](CCCCCC(=O)OC)c4ccccc4C3(C)C)=C2Cl)C(C)(C)c2ccccc21.[Br-]
- viability at 24 h, up to 20 µM ([1]; HDF cells, read-out: Activity): 100%
- IC50 (PC-3 [2]): 3 µM
- IC50 (HeLa [3]): 0.8 µM
- IC50 [4]: 10 µM
- Drug uptake [5]: Not Active
- Activity (PC-3 [6]): >90%
- Activity (HeLa [7]): >90%
- Drug uptake [8]: Active

SMILES: CC1(C)C(/C=C/C2=C(Cl)C(=C/C=C3/N(CCCCS(=O)(=O)O)c4ccccc4C3(C)C)/CCC2)=[N+](CCCCS(=O)(=O)[O-])c2ccccc21
- Activity (PC-3 [2]): inactive
- Activity (HeLa [3]): inactive
- Activity (PC-3 [6]): inactive
- Activity (HeLa [7]): inactive

SMILES: COC(=O)CCCCCN1/C(=C/C=C2\CCCC(/C=C/C3=[N+](CCCCCC(=O)O)c4ccccc4C3(C)C)=C2Cl)C(C)(C)c2ccccc21.[Br-]
- IC50 (PC-3 [2]): 2 µM
- IC50 (HeLa [3]): 1 µM
- viability at 24 h, up to 10 µM [9]: 85%
- Survival (PC-3 [10]): 20%
- IC50 [4]: 5 µM
- Drug uptake [5]: Not Active
- Activity (PC-3 [6]): Active
- Activity (HeLa [7]): Active
- Drug uptake [8]: Active
- Activity [11]: 10%
- Activity [12]: 80%
- Survival (HeLa [13]): 20%

- Drug uptake [5]: Not Active
- Drug uptake [8]: Not Active
SMILES: CC1(C)C(/C=C/C2=C(Cl)C(=C/C=C3\N(CCCCS(=O)(=O)[O-])c4ccccc4C3(C)C)/CCC2)=[N+](CCCCS(=O)(=O)[O-])c2ccccc21.[Na+]
- Activity [1]: Non-toxic
- Activity [4]: Non-toxic

SMILES: CC1(C)C(/C=C/C2=C(Cl)C(=C/C=C3/N(CCCCCC(=O)O)c4ccccc4C3(C)C)/CCC2)=[N+](CCCCCC(=O)O)c2ccccc21.[Br-]
- Activity [1]: Non-toxic
- Activity (PC-3 [2]): inactive
- Activity (HeLa [3]): inactive
- Activity [4]: Non-toxic
- Drug uptake [5]: Not Active
- Activity (PC-3 [6]): inactive
- Activity (HeLa [7]): inactive
- Drug uptake [8]: Not Active
